# From ChEMBL document CHEMBL1641413, “Identification of 3-sulfonylindazole derivatives as potent and selective 5-HT(6) antagonists” (Bioorg Med Chem, 2011)
# The source made the active and inactive calls. The rule behind the calls is not given here.
# Experiments:
# [1] = % bound in plasma; format: ADME, cell-free; settings: read-out: PPB
# [2] = biological target: T1, 5-hydroxytryptamine receptor 6 (Homo sapiens, UniProt P50406); experiment: Displacement of [3H]-LSD from cloned human 5-HT6 receptor expressed in human HeLa cells; format: cell-based
# T1 sequence (P50406 whole entry): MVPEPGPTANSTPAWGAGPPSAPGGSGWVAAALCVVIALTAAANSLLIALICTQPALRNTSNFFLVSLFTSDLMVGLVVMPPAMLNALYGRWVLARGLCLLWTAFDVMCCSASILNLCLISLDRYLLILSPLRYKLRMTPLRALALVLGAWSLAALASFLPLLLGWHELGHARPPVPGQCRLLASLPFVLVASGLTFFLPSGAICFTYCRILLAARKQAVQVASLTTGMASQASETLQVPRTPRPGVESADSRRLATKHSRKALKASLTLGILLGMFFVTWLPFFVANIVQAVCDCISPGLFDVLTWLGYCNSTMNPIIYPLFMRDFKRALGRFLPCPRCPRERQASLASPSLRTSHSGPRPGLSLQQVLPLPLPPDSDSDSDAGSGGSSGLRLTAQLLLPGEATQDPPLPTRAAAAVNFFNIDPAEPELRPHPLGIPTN
# Summary of the method: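 Radioligand displacement of [³H]-LSD from cloned human 5-HT6 receptors stably expressed in HeLa cells; compounds tested as HCl salts; Ki values determined in triplicate.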
# [3] = biological target: T1, 5-hydroxytryptamine receptor 6; experiment: Antagonist activity at cloned human 5-HT6 receptor expressed in human HeLa cells assessed as inhibition of 5HT-induced cyclic AMP formation; format: functional, cell-based
# [4] = biological target: T2, 5-hydroxytryptamine receptor 1A (Homo sapiens, UniProt P08908); experiment: Binding affinity to 5-HT1A receptor
# T2 sequence (P08908 whole entry): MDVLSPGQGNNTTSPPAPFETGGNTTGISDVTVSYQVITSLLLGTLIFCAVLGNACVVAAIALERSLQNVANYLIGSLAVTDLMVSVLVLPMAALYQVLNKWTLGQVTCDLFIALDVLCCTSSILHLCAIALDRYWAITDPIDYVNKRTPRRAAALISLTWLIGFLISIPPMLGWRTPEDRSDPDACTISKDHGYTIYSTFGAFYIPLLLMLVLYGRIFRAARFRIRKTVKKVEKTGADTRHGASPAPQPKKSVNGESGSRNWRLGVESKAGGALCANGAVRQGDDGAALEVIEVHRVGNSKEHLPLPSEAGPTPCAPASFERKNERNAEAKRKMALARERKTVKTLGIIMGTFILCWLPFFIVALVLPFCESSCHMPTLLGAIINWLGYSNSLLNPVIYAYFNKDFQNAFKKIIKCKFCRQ
# [5] = biological target: 5-hydroxytryptamine receptor 1B (Homo sapiens, UniProt P28222); experiment: Binding affinity to 5-HT1B receptor
# 5-hydroxytryptamine receptor 1B, sequence (P28222 whole entry): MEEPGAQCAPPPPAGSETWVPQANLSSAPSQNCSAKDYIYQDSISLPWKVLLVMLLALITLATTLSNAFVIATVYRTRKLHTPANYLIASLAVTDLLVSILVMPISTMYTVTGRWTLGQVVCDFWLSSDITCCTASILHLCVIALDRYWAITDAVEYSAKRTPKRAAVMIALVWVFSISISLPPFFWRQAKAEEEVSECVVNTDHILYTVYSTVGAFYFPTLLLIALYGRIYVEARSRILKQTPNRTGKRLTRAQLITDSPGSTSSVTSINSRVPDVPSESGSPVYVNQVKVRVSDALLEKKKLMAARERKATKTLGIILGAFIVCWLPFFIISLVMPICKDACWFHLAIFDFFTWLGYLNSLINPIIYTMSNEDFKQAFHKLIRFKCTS
# [6] = biological target: T3, 5-hydroxytryptamine receptor 2C (Homo sapiens, UniProt P28335); experiment: Binding affinity to 5-HT2C receptor
# T3 sequence (P28335 whole entry): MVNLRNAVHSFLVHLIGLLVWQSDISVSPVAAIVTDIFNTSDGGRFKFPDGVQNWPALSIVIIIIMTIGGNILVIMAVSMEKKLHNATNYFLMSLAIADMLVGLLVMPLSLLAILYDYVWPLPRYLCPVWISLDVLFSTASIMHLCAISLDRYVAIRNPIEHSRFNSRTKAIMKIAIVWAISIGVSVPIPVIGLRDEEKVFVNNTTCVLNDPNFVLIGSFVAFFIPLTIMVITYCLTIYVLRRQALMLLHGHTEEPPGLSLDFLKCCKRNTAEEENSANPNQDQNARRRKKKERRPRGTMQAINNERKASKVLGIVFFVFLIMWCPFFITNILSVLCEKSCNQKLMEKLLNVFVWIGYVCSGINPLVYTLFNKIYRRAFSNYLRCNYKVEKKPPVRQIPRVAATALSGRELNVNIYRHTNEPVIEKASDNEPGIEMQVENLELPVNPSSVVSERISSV
# [7] = Half life in human microsomes; format: ADME, Microsome
# D(2) dopamine receptor = D(2) dopamine receptor (Homo sapiens, UniProt P14416); experiment: Binding affinity to dopamine D2 receptor
# D(2) dopamine receptor, sequence (P14416 whole entry): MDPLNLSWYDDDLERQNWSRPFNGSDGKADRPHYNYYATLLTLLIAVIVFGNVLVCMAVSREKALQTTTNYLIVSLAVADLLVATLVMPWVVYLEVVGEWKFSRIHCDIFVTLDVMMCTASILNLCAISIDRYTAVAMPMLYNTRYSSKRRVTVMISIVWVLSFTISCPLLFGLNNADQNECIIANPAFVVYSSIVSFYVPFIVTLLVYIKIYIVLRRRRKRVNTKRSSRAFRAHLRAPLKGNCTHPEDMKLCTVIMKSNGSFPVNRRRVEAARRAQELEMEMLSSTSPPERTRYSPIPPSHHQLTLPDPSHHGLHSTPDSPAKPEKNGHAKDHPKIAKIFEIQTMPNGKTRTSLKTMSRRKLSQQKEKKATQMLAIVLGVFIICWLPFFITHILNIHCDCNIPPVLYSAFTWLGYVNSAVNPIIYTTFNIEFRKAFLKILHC
# [8] = biological target: T4, 5-hydroxytryptamine receptor 2B (Homo sapiens, UniProt P41595); experiment: Agonist activity at 5-HT2B receptor at 0.1 nM to 10 uM by FLIPR assay; format: functional
# T4 sequence (P41595 whole entry): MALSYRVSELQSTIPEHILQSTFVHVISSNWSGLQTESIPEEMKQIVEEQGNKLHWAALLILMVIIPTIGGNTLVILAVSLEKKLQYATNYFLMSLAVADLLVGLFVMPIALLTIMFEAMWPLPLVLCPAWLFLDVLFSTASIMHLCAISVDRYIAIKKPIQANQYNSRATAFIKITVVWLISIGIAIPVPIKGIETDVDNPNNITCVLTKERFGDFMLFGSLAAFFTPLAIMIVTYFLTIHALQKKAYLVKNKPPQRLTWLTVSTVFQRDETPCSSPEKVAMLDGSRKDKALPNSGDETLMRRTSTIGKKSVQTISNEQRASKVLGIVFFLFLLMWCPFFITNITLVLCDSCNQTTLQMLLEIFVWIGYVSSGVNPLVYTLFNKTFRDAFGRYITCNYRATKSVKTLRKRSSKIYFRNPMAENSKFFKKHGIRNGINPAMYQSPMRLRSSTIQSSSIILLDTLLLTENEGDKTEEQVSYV
# [9] = Binding affinity to P-glycoprotein
# [10] = biological target: T5, Alpha-2A adrenergic receptor (Homo sapiens, UniProt P08913); experiment: Binding affinity to adrenergic alpha2A receptor
# T5 sequence (P08913 whole entry): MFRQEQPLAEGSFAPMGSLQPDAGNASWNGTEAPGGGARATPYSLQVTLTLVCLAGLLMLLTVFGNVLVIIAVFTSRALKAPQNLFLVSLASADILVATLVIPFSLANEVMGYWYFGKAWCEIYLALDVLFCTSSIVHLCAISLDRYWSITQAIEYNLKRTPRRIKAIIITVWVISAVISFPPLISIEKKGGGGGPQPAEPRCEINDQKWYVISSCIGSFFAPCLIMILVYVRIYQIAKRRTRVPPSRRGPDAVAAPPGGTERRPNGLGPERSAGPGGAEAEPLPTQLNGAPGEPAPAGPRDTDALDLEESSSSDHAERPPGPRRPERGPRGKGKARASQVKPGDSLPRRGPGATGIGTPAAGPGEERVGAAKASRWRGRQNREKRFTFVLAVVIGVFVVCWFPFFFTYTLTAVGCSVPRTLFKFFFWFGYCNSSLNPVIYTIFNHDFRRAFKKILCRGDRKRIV
# [11] = biological target: 5-hydroxytryptamine receptor 1D (Homo sapiens, UniProt P28221); experiment: Binding affinity to 5-HT1D receptor
# 5-hydroxytryptamine receptor 1D, sequence (P28221 whole entry): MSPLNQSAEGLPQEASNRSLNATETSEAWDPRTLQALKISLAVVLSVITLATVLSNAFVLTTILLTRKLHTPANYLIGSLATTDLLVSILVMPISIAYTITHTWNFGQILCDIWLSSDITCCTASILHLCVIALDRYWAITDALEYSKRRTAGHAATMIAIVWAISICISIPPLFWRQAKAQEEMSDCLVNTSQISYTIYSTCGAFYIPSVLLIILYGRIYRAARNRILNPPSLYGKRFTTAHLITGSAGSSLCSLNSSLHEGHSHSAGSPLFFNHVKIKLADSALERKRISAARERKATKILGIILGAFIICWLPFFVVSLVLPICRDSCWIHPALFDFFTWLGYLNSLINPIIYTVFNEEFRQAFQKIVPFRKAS
# [12] = Solubility of the compound in water; format: physicochemical
# [13] = biological target: 5-hydroxytryptamine receptor 7 (Homo sapiens, UniProt P34969); experiment: Binding affinity to 5-HT7 receptor
# 5-hydroxytryptamine receptor 7, sequence (P34969 whole entry): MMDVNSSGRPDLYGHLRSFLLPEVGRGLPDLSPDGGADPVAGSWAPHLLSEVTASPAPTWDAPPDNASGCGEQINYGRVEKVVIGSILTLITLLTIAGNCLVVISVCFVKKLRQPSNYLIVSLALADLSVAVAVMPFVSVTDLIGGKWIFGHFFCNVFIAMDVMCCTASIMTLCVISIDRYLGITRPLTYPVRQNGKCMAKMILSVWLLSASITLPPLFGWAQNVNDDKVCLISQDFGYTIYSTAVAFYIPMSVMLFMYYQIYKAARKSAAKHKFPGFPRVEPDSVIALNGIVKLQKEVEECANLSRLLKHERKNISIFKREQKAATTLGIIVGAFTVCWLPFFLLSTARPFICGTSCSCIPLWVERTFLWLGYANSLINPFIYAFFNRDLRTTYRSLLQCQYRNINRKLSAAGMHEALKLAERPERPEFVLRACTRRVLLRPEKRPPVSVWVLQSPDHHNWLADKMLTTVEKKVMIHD
# [14] = Half life in rat microsomes; format: ADME, Microsome
# [15] = biological target: T4, 5-hydroxytryptamine receptor 2B; experiment: Binding affinity to 5-HT2B receptor
Compound,fraction unbound [1],Ki [2] [nM],IC50 [3] [nM],also measured
NCCC(=O)Nc1ccc2c(S(=O)(=O)c3cccc4ccccc34)n[nH]c2c1,> 0.2,24,456,
O=S(=O)(c1cccc2ccccc12)c1n[nH]c2ccc(CN3CCNCC3)cc12,> 0.2,0.24,19,
Cl.NCCC(=O)Nc1ccc2[nH]nc(S(=O)(=O)c3cccc4ccccc34)c2c1,> 0.2,1.5,3.8,Ki [4]: > 5000 nM; Ki [5]: > 5000 nM; Ki [6]: 573 nM; half-life [7]: > 30 min; Ki (D(2) dopamine receptor): > 5000 nM; Activity [8]: inactive; Activity [9]: inactive; Ki [10]: > 5000 nM; Ki [11]: > 5000 nM; solubility [12]: > 100 µg/mL; Ki [13]: > 5000 nM; half-life [14]: > 30 min; Ki [15]: 344 nM
CN(C)CCN(C)Cc1ccc2[nH]nc(S(=O)(=O)c3cccc4ccccc34)c2c1,> 0.2,14,91,
O=S(=O)(c1cccc2ccccc12)c1n[nH]c2c(NCC3CCNCC3)cccc12,> 0.2,17,87,
CC(N)CNc1ccc2[nH]nc(S(=O)(=O)c3cccc4ccccc34)c2c1 (stereo unspecified),> 0.2,1.4,30,
NCCNCc1ccc2[nH]nc(S(=O)(=O)c3cccc4ccccc34)c2c1,> 0.2,12,156,
O=C(CCN1CCCCC1)Nc1cccc2c(S(=O)(=O)c3cccc4ccccc34)n[nH]c12,> 0.2,24,,
Cl.O=S(=O)(c1ccc2ccccc2c1)c1n[nH]c2ccc(NC3CCNCC3)cc12,> 0.2,0.6,16,Ki [4]: 4350 nM; Ki [5]: > 5000 nM; Ki [6]: > 5000 nM; half-life [7]: > 30 min; Ki (D(2) dopamine receptor): > 5000 nM; Activity [8]: inactive; Activity [9]: inactive; Ki [10]: > 5000 nM; Ki [11]: > 5000 nM; solubility [12]: > 100 µg/mL; Ki [13]: > 5000 nM; half-life [14]: > 30 min; Ki [15]: 675 nM
NCCC(=O)Nc1cccc2c(S(=O)(=O)c3cccc4ccccc34)n[nH]c12,> 0.2,3.4,,
O=C(Nc1ccc2c(S(=O)(=O)c3cccc4ccccc34)n[nH]c2c1)C1CCNCC1,> 0.2,31,,
O=S(=O)(c1ccccc1)c1n[nH]c2ccc(NC3CCNCC3)cc12,> 0.2,3.1,125,
O=C(CCN1CCCCC1)Nc1ccc2c(S(=O)(=O)c3cccc4ccccc34)n[nH]c2c1,> 0.2,12,90,
O=S(=O)(c1cccc2ccccc12)c1n[nH]c2ccc(NCC3CCNCC3)cc12,> 0.2,3.5,174,
CN(C)CCC(=O)Nc1ccc2c(S(=O)(=O)c3cccc4ccccc34)n[nH]c2c1,> 0.2,44,,
NCCNc1ccc2c(S(=O)(=O)c3cccc4ccccc34)n[nH]c2c1,> 0.2,17,87,
CN(C)CCC(=O)Nc1cccc2c(S(=O)(=O)c3cccc4ccccc34)n[nH]c12,> 0.2,4.8,137,
O=S(=O)(c1ccc(C(F)(F)F)cc1)c1n[nH]c2ccc(NC3CCNCC3)cc12,> 0.2,1.5,27,
O=S(=O)(c1cccc2ccccc12)c1n[nH]c2c(NC3CCNCC3)cccc12,> 0.2,30,,
O=S(=O)(c1ccc(Cl)cc1)c1n[nH]c2ccc(NC3CCNCC3)cc12,> 0.2,2.3,44,
O=S(=O)(c1cccc2ccccc12)c1n[nH]c2cc(NC3CCNCC3)ccc12,> 0.2,53,,

Compound,fraction unbound [1],Ki [2] [nM],IC50 [3] [nM],also measured
CC(C)[C@H](N)CNc1ccc2[nH]nc(S(=O)(=O)c3cccc4ccccc34)c2c1,> 0.2,,,
O=S(=O)(c1cccc2ccccc12)c1n[nH]c2cccc(NC3CCCNC3)c12 (stereo unspecified),> 0.2,4.2,88,
O=C(Nc1cccc2c(S(=O)(=O)c3cccc4ccccc34)n[nH]c12)C1CCNCC1,> 0.2,28,,
COc1ccc(S(=O)(=O)c2n[nH]c3ccc(NC4CCNCC4)cc23)cc1,> 0.2,9.8,126,
O=C(Nc1cccc2c(S(=O)(=O)c3cccc4ccccc34)n[nH]c12)C1CCCNC1 (stereo unspecified),> 0.2,9.8,48,
Cl.O=S(=O)(c1cccc(Cl)c1)c1n[nH]c2ccc(NC3CCNCC3)cc12,> 0.2,1,12,Ki [4]: 455 nM; Ki [5]: 1660 nM; Ki [6]: 2430 nM; half-life [7]: > 30 min; Ki (D(2) dopamine receptor): > 5000 nM; Activity [8]: inactive; Activity [9]: inactive; Ki [10]: > 5000 nM; Ki [11]: 410 nM; solubility [12]: > 100 µg/mL; Ki [13]: 3220 nM; half-life [14]: > 30 min; Ki [15]: 155 nM
O=S(=O)(c1cccc2ccccc12)c1n[nH]c2cc(NCC3CCNCC3)ccc12,> 0.2,44,,
Cc1cccc(S(=O)(=O)c2n[nH]c3ccc(NC4CCNCC4)cc23)c1,> 0.2,0.8,19,
NCCNc1ccc2[nH]nc(S(=O)(=O)c3cccc4ccccc34)c2c1,> 0.2,6.7,13,
O=S(=O)(c1cccc2ccccc12)c1n[nH]c2cccc(NC3CCNCC3)c12,> 0.2,2.8,56,
O=S(=O)(c1cccc2ccccc12)c1n[nH]c2cc(NC3CCCNC3)ccc12 (stereo unspecified),> 0.2,57,,
O=S(=O)(c1cccc2ccccc12)c1n[nH]c2c(NC3CCCNC3)cccc12 (stereo unspecified),> 0.2,66,,
O=S(=O)(c1cccc2ccccc12)c1n[nH]c2cccc(NCC3CCNCC3)c12,> 0.2,9.5,21,
CCN(CC)CCC(=O)Nc1cccc2c(S(=O)(=O)c3cccc4ccccc34)n[nH]c12,> 0.2,27,137,
CN(C)CCNC(=O)c1ccc2[nH]nc(S(=O)(=O)c3cccc4ccccc34)c2c1,> 0.2,2.9,103,
O=S(=O)(c1cccc2ccccc12)c1n[nH]c2ccc(NC3CCCNC3)cc12 (stereo unspecified),> 0.2,1.7,95,
NCCNc1cccc2c(S(=O)(=O)c3cccc4ccccc34)n[nH]c12,> 0.2,17,93,
O=S(=O)(c1cccc(F)c1)c1n[nH]c2ccc(NC3CCNCC3)cc12,> 0.2,6.7,94,
O=S(=O)(c1ccc(F)cc1)c1n[nH]c2ccc(NC3CCNCC3)cc12,> 0.2,6.3,118,
O=C(NCCN1CCCCC1)c1ccc2[nH]nc(S(=O)(=O)c3cccc4ccccc34)c2c1,> 0.2,107,,
CCN(CC)CCC(=O)Nc1ccc2c(S(=O)(=O)c3cccc4ccccc34)n[nH]c2c1,> 0.2,65,,
